{
  "source": "paper PMC3667555",
  "about": "(Bioconjugate chemistry, 2013)",
  "tested_on": "U87MG human glioma xenografts",
  "test": "Biodistribution in athymic nude mice bearing U87MG glioma xenografts",
  "type": "in vivo",
  "details": "1 h p.i.",
  "outline": "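Female athymic nu/nu mice (4–5 weeks at purchase) received 5 × 10^6 U87MG cells in the shoulder flank and were used 4 weeks later (tumor 0.1–0.5 g, mice 20–25 g). Each got ~0.1 MBq HPLC-purified 99mTc radiotracer in saline by tail vein. Killed by pentobarbital overdose at 60 min p.i.; blood by heart puncture; organs washed, weighed, γ-counted; %ID/g; n = 4–6.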",
  "key": {"[1]": {"details": "tail-vein injection, without RGD2"}},
  "data": [
    {"substance": "[^99mTc(HYNIC-3P-RGD2)(tricine)(TPPTS)] [Compound 5]", "values": [
      {"measurement": "Tumor/Blood", "result": "15.36 ± 1.01"},
      {"measurement": "Tumor/Liver", "result": "2.55 ± 0.36"},
      {"measurement": "Tumor/Lung", "result": "1.71 ± 0.05"},
      {"measurement": "Tumor/Muscle", "result": "6.58 ± 1.58"},
      {"measurement": "Blood uptake", "setting": "tail-vein injection", "result": "0.47 ± 0.06", "unit": "%ID/g"},
      {"measurement": "Brain uptake", "setting": "tail-vein injection", "result": "0.17 ± 0.03", "unit": "%ID/g"},
      {"measurement": "Eyes uptake", "setting": "tail-vein injection", "result": "1.40 ± 0.13", "unit": "%ID/g"},
      {"measurement": "Heart uptake", "setting": "tail-vein injection", "result": "1.67 ± 0.15", "unit": "%ID/g"},
      {"measurement": "Kidneys uptake", "setting": "tail-vein injection", "result": "12.28 ± 1.09", "unit": "%ID/g"},
      {"measurement": "Liver uptake", "setting": "tail-vein injection", "result": "2.92 ± 0.77", "unit": "%ID/g"},
      {"measurement": "Lungs uptake", "setting": "tail-vein injection", "result": "4.25 ± 0.63", "unit": "%ID/g"},
      {"measurement": "Muscle uptake", "setting": "tail-vein injection", "result": "1.12 ± 0.15", "unit": "%ID/g"},
      {"measurement": "Spleen uptake", "setting": "tail-vein injection", "result": "3.11 ± 0.18", "unit": "%ID/g"},
      {"measurement": "Intestine uptake", "setting": "[1]", "result": "9.45 ± 1.31", "unit": "%ID/g"},
      {"measurement": "Tumor uptake", "setting": "[1]", "result": "7.24 ± 0.95", "unit": "%ID/g"}
    ]}
  ]
}
